Measurements from ChEMBL document CHEMBL1144749, “Development of 2-t butyl-N-methyl pyrimidones as potent inhibitors of HIV integrase” (Bioorg Med Chem Lett, 2008).

Assays:
[1] = tested on: Human immunodeficiency virus 1; test: Antiviral activity against HIV1 3b in human MT4 cells assessed as inhibition of viral spread in presence of 10% heat-inactivated fetal bovine serum; format: functional; details: Human immunodeficiency virus 1, 3b, read-out: CIC95
Method in brief: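 Spread assay: HIV-1 IIIb infection of MT-4 T-lymphoid cells in medium with 10% heat-inactivated FBS. CIC95 is the concentration inhibiting 95% of viral spread. Mean of at least 3 independent experiments.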

[2] = tested on: Human immunodeficiency virus 1; test: Antiviral activity against HIV1 3b in human MT4 cells assessed as inhibition of viral spread in presence of 50% normal human serum; format: functional; details: Human immunodeficiency virus 1, 3b, read-out: CIC95
Method in brief: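 Spread assay: HIV-1 IIIb infection of MT-4 T-lymphoid cells run with 50% normal human serum. CIC95 is the concentration inhibiting 95% of viral spread.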

[3] = molecular target: Human immunodeficiency virus type 1 integrase (Human immunodeficiency virus 1, UniProt Q7ZJM1); test: Inhibition of HIV1 recombinant integrase strand transfer activity
Method in brief: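 Strand-transfer assay: inhibitors added after integrase assembly and washes. IC50 is the concentration reducing integrase activity by 50%. Mean of at least three independent experiments.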

Homo sapiens = species: Homo sapiens; test: Fraction unbound in human plasma proteins after 1 hr
[4] = Terminal half life in Sprague-Dawley rat plasma at 3 mg/kg, iv; format: ADME, organism-based; set-up: dose 3 mg/kg, route intravenous
Method in brief: (§1)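 Sprague–Dawley rats dosed iv in 20% DMSO/60% PEG400/20% water, or orally as a 1% methylcellulose suspension. Outputs: AUC after po dosing, plasma clearance, terminal-phase plasma half life after iv dosing, oral bioavailability.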

[5] = Clearance in Sprague-Dawley rat plasma at 3 mg/kg, iv and 3 mg/kg, po; format: ADME, organism-based; method in brief: as §1
[6] = (§2) AUC in Sprague-Dawley rat at 3 mg/kg, po; format: ADME, organism-based, Plasma; set-up: dose 3 mg/kg, route oral; details: Sprague-Dawley, plasma; method in brief: as §1
[7] = (§3) Oral bioavailability in Sprague-Dawley rat at 3 mg/kg; format: ADME, organism-based; details: Sprague-Dawley, in vivo; method in brief: as §1
[8] = Metabolic stability assessed as intrinsic clearance in rat microsome at 1 uM after 90 mins; format: ADME; details: liver microsomes
Method in brief: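 Compound at 1 µM with microsomes at 1 mg/ml. Substrate degradation followed by LC/MS/MS over a 90 min incubation.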

Rattus norvegicus [9] = test: as §2; format: ADME, organism-based, Plasma; set-up: dose 3 mg/kg, route oral; details: in vivo; method in brief: as §1
Rattus norvegicus [10] = test: as §3; format: ADME, organism-based; details: in vivo; method in brief: as §1

Chain of Human immunodeficiency virus type 1 integrase (Q7ZJM1 whole entry): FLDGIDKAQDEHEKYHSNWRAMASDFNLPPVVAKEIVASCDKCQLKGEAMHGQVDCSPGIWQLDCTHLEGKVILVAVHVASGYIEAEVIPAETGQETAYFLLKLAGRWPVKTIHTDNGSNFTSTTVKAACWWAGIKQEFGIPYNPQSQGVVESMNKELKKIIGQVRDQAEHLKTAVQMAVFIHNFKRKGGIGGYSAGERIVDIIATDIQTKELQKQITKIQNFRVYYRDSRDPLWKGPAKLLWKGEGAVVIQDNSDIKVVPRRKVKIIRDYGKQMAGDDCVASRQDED

Row | Compound | IC50 [3] [nM] | fraction unbound at 1 h (Homo sapiens) | half-life [4] [min] | clearance [5] [mL/min/kg] | AUC [6] [µM·h] | bioavailability [7] [%] | microsomal CLint at 1 µM [8] [µL/min/mg] | AUC (Rattus norvegicus [9]) [µM·h] | F (Rattus norvegicus [10]) [%] | IC95 [1] [µM] | IC95 [2] [µM]
1 | Cn1c(C(C)(C)C)nc(C(=O)NCc2cccc3cc[nH]c23)c(O)c1=O | 20 | – | – | – | – | – | – | – | – | 1 | > 1
2 | CN(C)C(=O)c1cc(F)ccc1CNC(=O)c1nc(C(C)(C)C)n(C)c(=O)c1O | 180 | 0.18 | – | – | – | – | – | – | – | 0.03 | 0.03
3 | Cn1c(C(C)(C)C)nc(C(=O)NCc2ccc(F)cc2C(=O)NCC(F)(F)F)c(O)c1=O | 90 | 0.01 | – | – | – | – | – | – | – | 0.03 | 0.12
4 | Cn1c(C(C)(C)C)nc(C(=O)NCc2ccc(F)cc2C(=O)N2CCCC2)c(O)c1=O | 230 | – | – | – | – | – | – | – | – | 0.12 | 0.12
5 | O=C(NCc1ccc(F)cc1)c1nc(-c2cccs2)nc(O)c1O | – | – | – | – | – | – | – | – | – | > 10 | –
6 | CCOc1ccccc1CNC(=O)c1nc(C(C)(C)C)n(C)c(=O)c1O | 20 | – | – | – | – | – | – | – | – | 0.12 | 0.5
7 | CN1CCN(C(=O)c2cc(F)ccc2CNC(=O)c2nc(C(C)(C)C)n(C)c(=O)c2O)CC1 | 490 | 0.34 | – | – | – | – | – | – | – | 0.12 | 0.12
8 | Cn1c(C(C)(C)C)nc(C(=O)NCc2ccc(F)cc2)c(O)c1=O | 10 | – | – | – | – | – | – | – | – | 0.12 | 0.37
9 | Cc1noc(-c2cc(F)ccc2CNC(=O)c2nc(C(C)(C)C)n(C)c(=O)c2O)n1 | 20 | – | – | – | – | – | – | – | – | 0.02 | 0.12
10 | Cn1c(C(C)(C)C)nc(C(=O)NCc2ccc(F)cc2S(C)(=O)=O)c(O)c1=O | 20 | – | 108 | 37 | 0.6 | 17 | 63 | – | – | 0.01 | 0.02
11 | CC(C)(C)c1nc(O)c(O)c(C(=O)NCc2cccc3cc[nH]c23)n1 | 10 | – | – | – | – | – | – | – | – | > 1 | > 1

Further lines, with some results ahead:

Row | IC50 [3] [nM] | fraction unbound at 1 h (Homo sapiens) | half-life [4] [min] | clearance [5] [mL/min/kg] | AUC [6] [µM·h] | bioavailability [7] [%] | microsomal CLint at 1 µM [8] [µL/min/mg] | AUC (Rattus norvegicus [9]) [µM·h] | F (Rattus norvegicus [10]) [%] | Compound | IC95 [1] [µM] | IC95 [2] [µM]
12 | 20 | – | – | – | – | – | – | – | – | CNC(=O)c1cc(F)ccc1CNC(=O)c1nc(C(C)(C)C)nc(O)c1O | – | –
13 | 70 | 0.02 | – | – | – | – | – | – | – | CCCNC(=O)c1cc(F)ccc1CNC(=O)c1nc(C(C)(C)C)n(C)c(=O)c1O | 0.03 | 0.06
14 | 20 | 0.07 | 96 | 24 | 1.4 | 18 | 16 | – | – | CNC(=O)c1cc(F)ccc1CNC(=O)c1nc(C(C)(C)C)n(C)c(=O)c1O | 0.01 | 0.01
15 | 70 | 0.03 | 156 | 21 | 1.8 | 30 | – | – | – | CCNC(=O)c1cc(F)ccc1CNC(=O)c1nc(C(C)(C)C)n(C)c(=O)c1O | 0.02 | 0.02
16 | 10 | – | – | – | – | – | – | – | – | CC(C)(C)c1nc(O)c(O)c(C(=O)NCc2ccc(F)cc2)n1 | 0.25 | 2.5
17 | 10 | – | – | – | – | – | – | – | – | CCOc1ccccc1CNC(=O)c1nc(C(C)(C)C)nc(O)c1O | 1 | > 1
18 | 60 | – | – | – | – | – | – | – | – | CC(C)(C)c1nc(O)c(O)c(C(=O)NCc2ccc(F)cc2S(C)(=O)=O)n1 | – | –
19 | 20 | 0.06 | 216 | 55 | 0.6 | 23 | – | – | – | Cn1c(C(C)(C)C)nc(C(=O)NCc2ccc(F)cc2C(N)=O)c(O)c1=O | 0.01 | 0.01
20 | 20 | – | – | – | – | – | – | – | – | Cc1noc(-c2cc(F)ccc2CNC(=O)c2nc(C(C)(C)C)nc(O)c2O)n1 | 0.12 | > 1
21 | 90 | 0.01 | 96 | – | – | – | – | 3.5 | 44 | CC(C)NC(=O)c1cc(F)ccc1CNC(=O)c1nc(C(C)(C)C)n(C)c(=O)c1O | 0.06 | 0.06
